# Compound activity deposited in PubChem BioAssay by several laboratories.
# LEDGF integ inh: blocks HIV-1 LEDGF/p75-dependent DNA integration | TR-FRET IN-LEDGF/p75 DNA integration, Eu/Cy5 | inhibition, % at 3.7 µM | 370,000 tested, 0.64% active;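 active = inhibition above the screen-wide mean plus 3 SD, cut at about 13% in these data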;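 also: signal is the Cy5 over europium emission ratio at 671 and 618 nm; 0% = plate median of compound wells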
# UHRF1 MBD2 ctr: blocks human UHRF1 binding to methylated DNA; UHRF1 binding to methylated oligo, TR-FRET; Q96T88; 370,000 tested, 0.75% active; AID 687016; inhibition, % at 4.4 µM; in the data active = inhibition above about 21%;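 also: UHRF1 SRA domain binding a hemimethylated CpG hairpin DNA probe; 0% = median of test compound wells and 100% = reference inhibitor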
# CASP6 VEID inh: inhibitors of human caspase-6 | P55212 | purified caspase-6, Z-VEID-R110 cleavage fluorescence | inhibition, % at 12.5 µM | 350,000 tested, 0.53% active;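 active = mean inhibition across replicates at least about 35%, with every replicate also reaching that limit, limit read from the data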;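 also: 0% = median of neutral control wells and 100% = no fluorescence left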
# TDP2 absorb: TDP2 (human) inhibition, absorbance primary screen. AID 720702. inhibition, % at 12.8 µM. recombinant TDP2, T5PNP hydrolysis, p-nitrophenol absorbance 415 nm. 370,000 tested, 0.34% active;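 active = inhibition above the mean of all tested compounds plus 3 SD, set per campaign, cut at about 25% in these data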;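 also: 0% = DMSO with enzyme and 100% = buffer with substrate but no TDP2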
#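 System: recombinant human TDP2 / Amount: 120 nM TDP2 per well / Also added: 5 mM T5PNP chromogenic substrate / Doses: 12.8 µM single point, 1% DMSO / Incubation: 2 h at 37 °C / Detection: p-Nitrophenol epi absorbance / Evaluation: % inhibition relative to enzyme-containing and enzyme-free wells / Repeats: singlicate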
# NSD2 inh: blocks human histone methyltransferase NSD2; NSD2 peptide methylation, AlphaScreen, 120 min; inhibition, % at 12.5 µM; 310,000 tested, 0.54% active; AID 743445; in the data active = inhibition above about 50%
# MBD2 DNA inh: blocks human MBD2 binding to methylated DNA; 370,000 tested, 0.31% active; inhibition, % at 4.4 µM; TR-FRET, MBD2 binding to methylated oligonucleotide; Q9UBB5; in the data active = inhibition above about 13%
# Target sequence (Q9UBB5 whole entry, looked up): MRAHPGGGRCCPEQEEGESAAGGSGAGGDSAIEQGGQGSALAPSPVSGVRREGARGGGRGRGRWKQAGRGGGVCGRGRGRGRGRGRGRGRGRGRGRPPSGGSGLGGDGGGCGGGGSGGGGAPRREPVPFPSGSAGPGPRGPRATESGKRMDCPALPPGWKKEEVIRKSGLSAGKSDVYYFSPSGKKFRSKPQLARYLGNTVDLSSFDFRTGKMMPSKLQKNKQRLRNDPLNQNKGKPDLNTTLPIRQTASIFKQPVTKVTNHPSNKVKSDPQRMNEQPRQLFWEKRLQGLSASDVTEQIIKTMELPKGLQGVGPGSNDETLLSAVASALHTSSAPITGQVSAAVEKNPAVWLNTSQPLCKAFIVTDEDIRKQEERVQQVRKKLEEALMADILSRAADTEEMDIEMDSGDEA
# IN multimer up: activates HIV-1 integrase multimerization in LEDGF counter-screen | shares compounds with LEDGF integ inh | TR-FRET HIV-1 integrase multimerization, biochemical | activation, % at 7.7 µM | 2,000 tested, 17% active | AID 1053131; in the data active = activation above about 8.9%
# TR-FRET interf: counter-screen for LEDGF/p75 integration inhibitors: TR-FRET optical interference; shares compounds with LEDGF integ inh; 2,000 tested, under 10 active; inhibition, % at 7.7 µM; TR-FRET optical interference counterscreen, HIV-1 IN multimerization;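 active = inhibition above the mean over all tested compounds plus 3 SD, which no compound reached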;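 also: 0% = integrase with antibodies and DMSO and 100% = antibodies without integrase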
# LEDGF integ conf: confirmation of HIV-1 LEDGF/p75-dependent integration inhibitors. AID 1053136. TR-FRET LEDGF/p75-dependent HIV-1 integration, biochemical. shares compounds with LEDGF integ inh. 2,000 tested, 36% active. inhibition, % at 3.7 µM; in the data active = inhibition above about 14%
# * marks the source's active call; other numbers are inactive results; x = no result given. Compounds with a hit are over-represented: about 1.8% of the library has one in this group of screens.
SMILES,LEDGF integ inh,UHRF1 MBD2 ctr,CASP6 VEID inh,TDP2 absorb,NSD2 inh,MBD2 DNA inh,IN multimer up,TR-FRET interf,LEDGF integ conf
CN(C)[C@@H]1C(=O)C(C(N)=O)=C(O)[C@@]2(O)C(=O)C3=C(O)c4c(O)ccc(Cl)c4[C@@](C)(O)[C@H]3C[C@@H]12,14*,2,33,-5,x,-5,6,-29,5
Cc1cccc(S(=O)(=O)N2[C@@H]3c4ccc(-c5ccncc5)c(=O)n4C[C@H]2[C@H](CO)[C@H]3C(=O)O)c1,x,x,3,x,x,x,x,x,x
CN1C[C@H](CO)C=C2c3cccc4[nH]cc(c34)C[C@H]21,16*,-5,6,13,x,-5,1,-4,3
CC=Cc1ccc2n(c1=O)C[C@@H]1[C@@H](CO)[C@H](C(=O)N(C)C)[C@H]2N1C (mixture of isomers),x,x,1,x,x,x,x,x,x
O=C(O)COc1ccc(Cl)cc1Cl,2,0,1,0,-1,1,x,x,x
COC(=O)C1=C(c2ccc(-c3ccccc3)c(F)c2)C[C@@H]2CC[C@H]1N2C(=O)NCCOc1ccc(OC)cc1,15*,7,2,-22,x,-7,-2,8,-6
O=[N+]([O-])c1cc(S(=O)(=O)c2ccc(O)c([N+](=O)[O-])c2)ccc1O,17*,42*,x,-17,29,3,28*,-141,27*
Cc1cccc(OCCn2cccc2/C=C2/C(=O)NC(=O)N(Cc3ccco3)C2=O)c1,50*,49*,44*,8,13,4,4,-15,24*
CCCN1[C@@H]2Cn3c(ccc(-c4cccc(C(=O)N(C)C)c4)c3=O)[C@H]1[C@@H](C(=O)OC)[C@@H]2CO,x,x,-1,x,x,x,x,x,x
CCN(CC)c1ccc(N=Cc2c(O)n(-c3ccccc3C)c(=O)[nH]c2=O)cc1,28*,4,x,7,1,-6,1,-3,5
COC(=O)[C@@H]1[C@@H](CO)[C@@H]2Cn3c(ccc(-c4cccc(OC)c4)c3=O)[C@H]1N2C(=O)c1ccccc1F,x,x,-3,x,x,x,x,x,x
COc1cc(CN2CC=C(c3ccc(F)cc3)CC2)cc(OC)c1,1,-2,-1,10,x,5,x,x,x
Cc1cc(/C=C2\C(=O)NC(=O)N(c3ccc(Br)cc3)C2=O)c(C)n1-c1cc(C(=O)O)cc(C(=O)O)c1,44*,44*,1,13,18,11,3,-16,31*
C=CCN1C(=O)/C(=C/c2ccc(N3CCOCC3)o2)C(=O)NC1=S,-4,-5,x,-2,4,-8,x,x,x
O=c1[nH]c(=O)n(Cc2ccco2)c(O)c1/C=N/N1CCCCC1,23*,6,16,1,4,-4,-2,7,9
CCN(CC)c1ccc(N=Cc2c(O)[nH]c(=O)[nH]c2=O)cc1,26*,11,2,8,2,-5,12*,-44,3
CC=Cc1ccc2n(c1=O)C[C@@H]1[C@@H](CO)[C@H](C(=O)OC)[C@H]2N1C(=O)CC (mixture of isomers),x,x,-1,x,x,x,x,x,x
COc1ccc(CN2Cc3cc(-c4ccccc4)ccc3-n3nncc3C2)cc1,12,1,0,1,x,5,x,x,x
CCCN1[C@@H]2c3ccc(-c4ccccc4)c(=O)n3C[C@H]1[C@H](CO)[C@H]2C(=O)OC,x,x,2,x,x,x,x,x,x
O=C(COc1ccccc1)NCCc1cnc[nH]1,-1,0,-7,10,-3,1,x,x,x
CN1C(=O)/C(=C/c2cccn2-c2ccc3ccccc3c2)C(=O)NC1=S,18*,0,x,7,6,-2,6,-29,30*
NCCc1cc(O)c(O)cc1O,56*,58*,x,8,x,25*,64*,-324,75*
CN(C)c1ccc(/C=C2\C(=O)NC(=O)N(CCc3ccc(F)cc3)C2=O)cc1,-1,-2,4,1,3,0,x,x,x
Clc1ccc(OCC#CCN2CCOCC2)cc1,24*,-2,-2,4,1,1,0,0,3
Cc1ccc(S(=O)(=O)Nc2cc(C(=O)N3CCC4(CC3)OCCO4)ccc2N2CCCCC2)cc1,16*,-1,x,1,-1,-2,-1,2,-1
SMILES,LEDGF integ inh,UHRF1 MBD2 ctr,CASP6 VEID inh,TDP2 absorb,NSD2 inh,MBD2 DNA inh,IN multimer up,TR-FRET interf,LEDGF integ conf
CCOC(=O)c1c(NC(=O)c2c(N)n(CCCOC)c3nc4ccccc4nc23)sc2c1CCCC2,3,-3,x,4,0,-2,x,x,x
CCN1C(=O)C(=C/C=C/c2ccco2)C(=O)N(CC)C1=S,39*,30*,58*,-4,47,6,2,-8,51*
N#Cc1cccc(-c2ccc([C@H]3[C@H](CO)N4CCCCN(C(=O)Cc5cccnc5)C[C@@H]34)cc2)c1,x,x,1,x,x,x,x,x,x
Cc1ccc(S(=O)(=O)NCCC(=O)Nc2ccc(Cl)cc2C(=O)c2ccccc2)cc1,28*,0,x,1,2,-2,1,-6,-2
O=C1NC(=O)N(Cc2ccccc2)C(=O)/C1=C/C=C/c1ccco1,29*,8,39*,9,28,-2,0,1,30*
CC(=O)c1ccc2c(c1)C1C(Cl)C(Sc3ccccc3[N+](=O)[O-])CC1C(C(=O)O)N2 (centres undefined),14*,9,x,6,5,4,6,-28,20*
O=C(NC[C@H]1CC[C@H]2[C@H](CN2Cc2cccnc2)O1)C1CC1,x,x,1,x,x,x,x,x,x
CCOc1ccccc1-n1c(O)c(C=Nc2ccc(N(CC)CC)cc2)c(=O)[nH]c1=O,14*,-1,x,5,-3,-6,2,-11,-6
COc1cc(OC)c(OC)cc1/C=C1/C(=O)NC(=O)N(Cc2ccccc2)C1=O,-2,-1,1,-4,13,1,x,x,x
COc1ccc(CN2Cc3cc(-c4ccc(OC)cc4)ccc3-n3nncc3C2)cc1,17*,1,2,-3,x,3,1,-4,-3
O=C(O)[C@H]1[C@H](CO)[C@H]2Cn3c(ccc(-c4cccc(F)c4)c3=O)[C@@H]1N2CCc1ccccc1,x,x,3,x,x,x,x,x,x
CC=Cc1ccc2n(c1=O)C[C@@H]1[C@@H](CO)[C@H](C(=O)OC)[C@H]2N1C(=O)CC1CC1 (mixture of isomers),x,x,-2,x,x,x,x,x,x
